The values that follow come from ChEMBL document CHEMBL4808228, “Synthesis of novel 1,2,4-trioxanes and antimalarial evaluation against multidrug-resistant Plasmodium yoelii nigeriensis” (2021).

Common to all, as to type: functional
In assay [1] the test system is Plasmodium yoelii. The assay can be described thus: Antimalarial activity against multidrug-resistant Plasmodium yoelii infected in Swiss mouse assessed as animal survival at 48 mg/kg, im for 4 days and measured for 28 days. The following applies: 672 h, time 28 day. The procedure, abridged: (§1)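 Intramuscular dosing of groups of five Swiss mice (25 ± 1 g) infected on day 0 with 1 X 10⁶ parasitized RBC, on days 0–3 in two divided daily doses. Parasitaemia came from thin blood smears over days 4–28. Animals without patent infection till day 28 were recorded as cured. The strain is resistant to chloroquine, mefloquine and halofantrine.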

For assay [2], the system named is Plasmodium yoelii. The assay can be described thus: Antimalarial activity against multidrug-resistant Plasmodium yoelii infected in Swiss mouse assessed as animal survival at 48 mg/kg, po for 4 days and measured for 28 days. The following applies: 672 h, time 28 day. The procedure, abridged:
(§2)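 Swiss mice (25 ± 1 g) were inoculated with 1 X 10⁶ parasitized RBC on day 0. Groups of five were dosed orally on days 0–3 in two divided daily doses, in groundnut oil, 0.1 ml per dose. Thin blood smears were read on days 4–28, and mice without patent infection by day 28 counted as cured. β-Arteether was the positive control.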

Assay [3] has as its system Plasmodium yoelii. The assay can be described thus: Antimalarial activity against multidrug-resistant Plasmodium yoelii infected in Swiss mouse assessed as inhibition of parasitemia at 48 mg/kg, im for 4 days measured on day 4 relative to control. The following applies: 96 h, time 4 day. An outline of the steps: (§3)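 In this im regimen, mice (Swiss, 25 ± 1 g; n = 5 per dose) received 1 X 10⁶ parasitized RBC on day 0 and were treated on days 0–3 in two divided daily doses. Parasitaemia on day 4 was read from thin blood smears, and suppression = [(C−T)/C] × 100 relative to the control group. Full suppression meant none seen in 50 oil immersion fields.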

Assay [4] relates to Plasmodium yoelii. The assay can be described thus: Antimalarial activity against multidrug-resistant Plasmodium yoelii infected in Swiss mouse assessed as inhibition of parasitemia at 48 mg/kg, po for 4 days measured on day 4 relative to control. The following applies: 96 h, time 4 day. The procedure, abridged:
(§4)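 Swiss mice (25 ± 1 g), five per dose, were infected with 1 X 10⁶ parasitized RBC on day 0. Dosing was oral on days 0–3, twice daily, in groundnut oil (0.1 ml per dose). Day-4 thin-smear parasitaemia gave % suppression = [(C−T)/C] × 100 versus the control group. 100% meant no parasites in 50 oil immersion fields.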

Assay [5] relates to Plasmodium yoelii. The assay can be described thus: Antimalarial activity against multidrug-resistant Plasmodium yoelii infected in Swiss mouse assessed as animal survival at 24 mg/kg, im for 4 days and measured for 28 days. The following applies: 672 h, time 28 day. The procedure, abridged:
as §1

In assay [6] the test system is Plasmodium yoelii. Description: Antimalarial activity against multidrug-resistant Plasmodium yoelii infected in Swiss mouse assessed as inhibition of parasitemia at 48 mg/kg, im for 4 days measured on day 4 relative to po dosed artemisinin. The following applies: time 4 day.
In assay [7] the test system is Plasmodium yoelii. Description: Antimalarial activity against multidrug-resistant Plasmodium yoelii infected in Swiss mouse assessed as inhibition of parasitemia at 48 mg/kg, po for 4 days measured on day 4 relative to po dosed artemisinin. The following applies: time 4 day.
The test system of assay [8] is Plasmodium yoelii. Description: Antimalarial activity against multidrug-resistant Plasmodium yoelii infected in Swiss mouse assessed as inhibition of parasitemia at 24 mg/kg, im for 4 days measured on day 4 relative to control. The following applies: 96 h, time 4 day. The procedure, abridged: as §3
Assay [9] has as its system Plasmodium yoelii. Description: Antimalarial activity against multidrug-resistant Plasmodium yoelii infected in Swiss mouse assessed as inhibition of parasitemia at 24 mg/kg, po for 4 days measured on day 4 relative to control. The following applies: 96 h, time 4 day. The procedure, abridged:
as §4

The subject of assay [10] is Plasmodium yoelii. Description: Antimalarial activity against multidrug-resistant Plasmodium yoelii infected in Swiss mouse assessed as animal survival at 24 mg/kg, po for 4 days and measured for 28 days. The following applies: 672 h, time 28 day. The procedure, abridged: as §2
Assay [11] deals with Plasmodium yoelii. Description: Antimalarial activity against multidrug-resistant Plasmodium yoelii infected in Swiss mouse assessed as animal survival at 96 mg/kg, po for 4 days and measured for 28 days. The following applies: 672 h, time 28 day. An outline of the steps:
as §2

The test system of assay [12] is Plasmodium yoelii. The assay can be described thus: Antimalarial activity against multidrug-resistant Plasmodium yoelii infected in Swiss mouse assessed as animal survival at 96 mg/kg, im for 4 days and measured for 28 days. The following applies: 672 h, time 28 day. The procedure, abridged:
as §1

The test system of assay [13] is Plasmodium yoelii. The assay can be described thus: Antimalarial activity against multidrug-resistant Plasmodium yoelii infected in Swiss mouse assessed as inhibition of parasitemia at 96 mg/kg, im for 4 days measured on day 4 relative to control. The following applies: 96 h, time 4 day. An outline of the steps: as §3
The test system of assay [14] is Plasmodium yoelii. Description: Antimalarial activity against multidrug-resistant Plasmodium yoelii infected in Swiss mouse assessed as inhibition of parasitemia at 96 mg/kg, po for 4 days measured on day 4 relative to control. The following applies: 96 h, time 4 day. An outline of the steps: as §4

Each structure is given as a SMILES string.

For the compound `C=C(c1ccc(Oc2ccc3ccc(OCCOC(=O)CCC(=O)O)cc3c2)cc1)C1COC2(OO1)C1CC3CC(C1)CC2C3` (centres undefined), the survival at 48 mg/kg with Plasmodium yoelii [1] and in the assay with Plasmodium yoelii [2] was 0% throughout. Moreover, the inhibition in vivo at 48 mg/kg in the assay on Plasmodium yoelii [3] was found to be 58.8%; in the assay on Plasmodium yoelii [4], 77.4%.

In the case of `C=C(c1ccc(Oc2ccc3ccc(OCCOC(=O)CCC(=O)O)cc3c2)cc1)C1COC2(CCCCC2)OO1` (centres undefined), in the assay with Plasmodium yoelii [1], the survival at 48 mg/kg is 60%. In addition, the inhibition in vivo at 48 mg/kg with Plasmodium yoelii [3] and in the assay with Plasmodium yoelii [4] was 100% each time.

As for `C=C(c1ccc(Oc2ccc3ccc(OCCOC(=O)CCC(=O)O)cc3c2)cc1)C1COC2(CCCC2)OO1` (centres undefined), the survival at 48 mg/kg with Plasmodium yoelii [1] and with Plasmodium yoelii [2] was 100% in each case. Also, the survival at 24 mg/kg turned out to be 80% in the assay on Plasmodium yoelii [5] and 0% in the assay with Plasmodium yoelii [10]. Further, the “fold change (FC)” value in the assay with Plasmodium yoelii [6] and in the assay with Plasmodium yoelii [7] was 2 throughout. In addition, the inhibition in vivo at 48 mg/kg in the assay with Plasmodium yoelii [3] and in the assay on Plasmodium yoelii [4] was 100% throughout. The inhibition in vivo at 24 mg/kg with Plasmodium yoelii [8] and in the assay on Plasmodium yoelii [9] was 100% each time.

On to `C=C(c1ccc(Oc2ccc3ccc(OCCO)cc3c2)cc1)C1COC2(OO1)C1CC3CC(C1)CC2C3` (centres undefined), for which the survival at 48 mg/kg in the assay with Plasmodium yoelii [1] and in the assay with Plasmodium yoelii [2] was 0% throughout. In addition, the inhibition in vivo at 48 mg/kg stood at 51.4% in the assay with Plasmodium yoelii [3] and 83.2% in the assay on Plasmodium yoelii [4].

Turning to `C=C(c1ccc(Oc2ccc(OCCOC(=O)CCC(=O)O)cc2)cc1)C1COC2(CCCCC2)OO1` (centres undefined), the survival at 96 mg/kg in the assay on Plasmodium yoelii [11] and with Plasmodium yoelii [12] was 0% throughout. The results for the inhibition in vivo at 96 mg/kg in the assay on Plasmodium yoelii [13] and in the assay with Plasmodium yoelii [14] were 28.4% and 10%, respectively.

Consider `C=C(c1ccc(Oc2cccc3c(OCCO)cccc23)cc1)C1COC2(CCCC2)OO1` (centres undefined), for which the survival at 48 mg/kg in the assay with Plasmodium yoelii [1] and in the assay on Plasmodium yoelii [2] was 0% each time. In addition, the inhibition in vivo at 48 mg/kg came out at 46.2% in the assay with Plasmodium yoelii [3] and 44.1% in the assay on Plasmodium yoelii [4].

As to `C=C(c1ccc(Oc2cccc3c(OCCOC(=O)CCC(=O)O)cccc23)cc1)C1COC2(CCCC2)OO1` (centres undefined), the survival at 48 mg/kg with Plasmodium yoelii [1] and in the assay on Plasmodium yoelii [2] was 0% throughout. Moreover, the inhibition in vivo at 48 mg/kg in the assay with Plasmodium yoelii [3] turned out to be 28.3%; in the assay on Plasmodium yoelii [4], 39.4%.

`C=C(c1ccc(Oc2ccc3ccc(OCCO)cc3c2)cc1)C1COC2(CCCCC2)OO1` (centres undefined): the survival at 48 mg/kg with Plasmodium yoelii [1] and with Plasmodium yoelii [2] was 0% each time. The figures for the inhibition in vivo at 48 mg/kg in the assay with Plasmodium yoelii [3] and in the assay with Plasmodium yoelii [4] were 71.6% and 83.5%, respectively.

Regarding `C=C(c1ccc(Oc2cccc3c(OCCOC(=O)CCC(=O)O)cccc23)cc1)C1COC2(OO1)C1CC3CC(C1)CC2C3` (centres undefined), the survival at 48 mg/kg in the assay on Plasmodium yoelii [1] and in the assay on Plasmodium yoelii [2] was 0% throughout. The inhibition in vivo at 48 mg/kg was determined as 42.2% with Plasmodium yoelii [3] and 27.5% in the assay with Plasmodium yoelii [4].

As to `C=C(c1ccc(Oc2ccc(OCCO)cc2)cc1)C1COC2(CCCCC2)OO1` (centres undefined), the survival at 96 mg/kg in the assay with Plasmodium yoelii [11] and with Plasmodium yoelii [12] was 0% in each case. The inhibition in vivo at 96 mg/kg with Plasmodium yoelii [13] was 72.4%; with Plasmodium yoelii [14], 45.4%.

Take `C=C(c1ccc(Oc2ccc(OCCO)cc2)cc1)C1COC2(OO1)C1CC3CC(C1)CC2C3` (centres undefined): the survival at 96 mg/kg in the assay with Plasmodium yoelii [11] is 100%; in the assay on Plasmodium yoelii [12], 0%. In the assay with Plasmodium yoelii [2], the survival at 48 mg/kg worked out at 0%. Also, the inhibition in vivo at 96 mg/kg with Plasmodium yoelii [13] and in the assay with Plasmodium yoelii [14] was 100% in each case. Moreover, in the assay with Plasmodium yoelii [4], the inhibition in vivo at 48 mg/kg worked out at 85.5%.

`C=C(c1ccc(Oc2cccc3c(OCCO)cccc23)cc1)C1COC2(OO1)C1CC3CC(C1)CC2C3` (centres undefined): the survival at 48 mg/kg in the assay with Plasmodium yoelii [1] came out at 0%; with Plasmodium yoelii [2], 40%. Also, the inhibition in vivo at 48 mg/kg is 46.2% with Plasmodium yoelii [3] and 100% with Plasmodium yoelii [4].

As for `C=C(c1ccc(Oc2ccc(OCCOC(=O)CCC(=O)O)cc2)cc1)C1COC2(OO1)C1CC3CC(C1)CC2C3` (centres undefined), the survival at 96 mg/kg in the assay on Plasmodium yoelii [11] turned out to be 0%; in the assay on Plasmodium yoelii [12], 40%. Besides, the inhibition in vivo at 96 mg/kg in the assay with Plasmodium yoelii [13] came out at 100%; in the assay on Plasmodium yoelii [14] it was 35.6%.

For the compound `C=C(c1ccc(Oc2ccc(OCCO)cc2)cc1)C1COC2(CCCC2)OO1` (centres undefined), the survival at 96 mg/kg in the assay with Plasmodium yoelii [11] and in the assay on Plasmodium yoelii [12] was 0% each time. Further, the inhibition in vivo at 96 mg/kg in the assay on Plasmodium yoelii [13] is 85.2%; in the assay on Plasmodium yoelii [14], 38.4%.

With `C=C(c1ccc(Oc2cccc3c(OCCO)cccc23)cc1)C1COC2(CCCCC2)OO1` (centres undefined), the survival at 48 mg/kg with Plasmodium yoelii [1] and in the assay with Plasmodium yoelii [2] was 0% each time. Moreover, the inhibition in vivo at 48 mg/kg in the assay on Plasmodium yoelii [3] is 46.2%; with Plasmodium yoelii [4], 38.2%.

For the compound `C=C(c1ccc(Oc2cccc3c(OCCOC(=O)CCC(=O)O)cccc23)cc1)C1COC2(CCCCC2)OO1` (centres undefined), the survival at 48 mg/kg with Plasmodium yoelii [1] and with Plasmodium yoelii [2] was 0% in each case. Besides, the inhibition in vivo at 48 mg/kg in the assay on Plasmodium yoelii [3] worked out at 26.6%; with Plasmodium yoelii [4], 49.8%.

In the case of `C=C(c1ccc(Oc2ccc3ccc(OCCO)cc3c2)cc1)C1COC2(CCCC2)OO1` (centres undefined), the survival at 48 mg/kg in the assay on Plasmodium yoelii [1] and in the assay on Plasmodium yoelii [2] was 80% in each case. For the same compound, the inhibition in vivo at 48 mg/kg in the assay on Plasmodium yoelii [3] and with Plasmodium yoelii [4] was 100% in each case.

As to `C=C(c1ccc(Oc2ccc(OCCOC(=O)CCC(=O)O)cc2)cc1)C1COC2(CCCC2)OO1` (centres undefined), the survival at 96 mg/kg in the assay on Plasmodium yoelii [11] and with Plasmodium yoelii [12] was 0% throughout. Besides, the results for the inhibition in vivo at 96 mg/kg in the assay on Plasmodium yoelii [13] and with Plasmodium yoelii [14] were 77.8% and 44.3%, respectively.

In the case of `C[C@@H]1CC[C@H]2[C@@H](C)C(=O)O[C@@H]3O[C@@]4(C)CC[C@@H]1[C@]32OO4` [ARTEMISININ], the survival at 48 mg/kg with Plasmodium yoelii [1] worked out at 100%. Also, in the assay on Plasmodium yoelii [5], the survival at 24 mg/kg amounted to 80%. In addition, the inhibition in vivo at 48 mg/kg in the assay on Plasmodium yoelii [3] is 100%. In addition, the inhibition in vivo at 24 mg/kg in the assay with Plasmodium yoelii [8] was 100%. For the same compound, in the assay with Plasmodium yoelii [14], the inhibition in vivo at 96 mg/kg turned out to be 100%.

As a reminder, the inhibition in vivo is the drop in the measured response relative to a control, in per cent.
